# Measured values: ChEMBL document CHEMBL1145051, “Synthesis and biological evaluation of 3-alkoxy analogues of flavone-8-acetic acid” (J Med Chem, 2003)
# Columns and labels:
# [1] = test system: C13; assay: Direct cytotoxicity against the selected tumor cell line c13* was determined especially on ovarian adenocarcinoma derived cells; format: functional, cell-based; settings: Homo sapiens
# [2] = Indirect antitumor effect was measured as cytotoxicity with human monocytes pretreated with compounds; format: functional
# How it was run: (§1)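 Adherent human PBMC (Ficoll isolation, 2 h adherence, washed) pretreated 24 h with 25, 50, 100 μM in RPMI 1640/5% FCS, triplicate wells. Medium removed, C13* cells (2 × 10^3/well) cocultured 24 h, read by MTT. Three experiments; IC50 by Litchfield–Wilcoxon.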
# [3] = Potency ratio was determined against C13 cell line versus FAA (Flavone acetic acid); less potent; format: functional
# How it was run: (§2)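 Ratio IC50(FAA)/IC50(analogue) from direct 24 h MTT cytotoxicity on the named line (LoVo S, LoVo R, 2008 or C13*), concentrations up to 500 μM. IC50 values and 95% confidence limits by Litchfield–Wilcoxon method; three experiments in triplicate.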
# [4] = Potency ratio was determined against human monocytes versus DMXAA (Dimethylxanthenone-4-acetic acid); format: functional
# How it was run: (§3)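 Ratio of reference IC50 (FAA or DMXAA) to analogue IC50 in the effector-cell coculture assay: mouse peritoneal macrophages or adherent human PBMC pretreated 24 h with drug, then C13* target cells added for 24 h, lysis by MTT. IC50 and ratios by Litchfield–Wilcoxon; three experiments in triplicate.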
# [5] = species: Mus musculus; assay: Indirect antitumor effect was measured as cytotoxicity with murine macrophages pretreated with compounds; format: functional
# How it was run: (§4)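 Resident mouse peritoneal macrophages (heparinised PBS lavage, 2 h adherence) plated at 1 × 10^4 cells/well with a range of drug concentrations, triplicate wells, 24 h. Medium removed, C13* cells (2 × 10^3/well) added, cocultured 24 h. Lysis by MTT; specific cytotoxicity = [OD(macrophages+C13*) − OD(macrophages)]/OD(C13*). Three experiments; IC50 by Litchfield–Wilcoxon.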
# [6] = test system: LoVo; assay: In vitro cytotoxicity against the selected tumor cell line LoVoS arising from human colon adenocarcinoma was determined; not detected; format: functional, cell-based
# [7] = Potency ratio was determined against macrophages; more potent; format: functional; how it was run: as §3
# [8] = test system: 2008; assay: Direct cytotoxicity against the selected tumor cell line 2008 was determined especially on ovarian adenocarcinoma derived cells; not detected; format: functional, cell-based, Homo sapiens
# [9] = Potency ratio was determined against murine macrophages versus FAA (Flavone acetic acid); format: functional; how it was run: as §3
# [10] = test system: LoVo; assay: In vitro cytotoxicity against the selected tumor cell line LoVoS arising from human colon adenocarcinoma was determined; format: functional, cell-based
# [11] = test system: LoVo; assay: In vitro cytotoxicity against the selected tumor cell line LoVoR arising from human colon adenocarcinoma was determined; format: functional, cell-based
# [12] = Indirect antitumor effect was measured as cytotoxicity against human monocytes; not detected; format: functional; how it was run: as §1
# [13] = test system: C13; assay: Direct cytotoxicity against the selected tumor cell line c13* was determined especially on ovarian adenocarcinoma derived cells; not detected; format: functional, cell-based, Homo sapiens
# [14] = Potency ratio was determined against LoVoS versus FAA (Flavone acetic acid); format: functional; how it was run: as §2
# [15] = Potency ratio was determined against LoVoR versus FAA (Flavone acetic acid); format: functional; how it was run: as §2
# [16] = test system: 2008; assay: Direct cytotoxicity against the selected tumor cell line 2008 was determined especially on ovarian adenocarcinoma derived cells; format: functional, cell-based; settings: Homo sapiens
# [17] = test system: C13; assay: cDirect cytotoxicity against the selected tumor cell line c13* was determined especially on ovarian adenocarcinoma derived cells; format: functional, cell-based; settings: Homo sapiens
# [18] = Potency ratio was determined against LoVoR versus FAA (Flavone acetic acid); less potent; format: functional; how it was run: as §2
# [19] = Potency ratio was determined against 2008 cell line versus FAA (Flavone acetic acid); less potent; format: functional; how it was run: as §2
# [20] = Potency ratio was determined against macrophages; format: functional; how it was run: as §3
# [21] = species: Mus musculus; assay: Indirect antitumor effect was measured as cytotoxicity against murine macrophages; not detected; format: functional; how it was run: as §4
# [22] = test system: LoVo; assay: In vitro cytotoxicity against the selected tumor cell line LoVoR arising from human colon adenocarcinoma was determined; not detected; format: functional, cell-based
# [23] = Potency ratio was determined against human monocytes versus DMXAA (Dimethylxanthenone-4-acetic acid); less potent; format: functional; how it was run: as §3
# [24] = cPotency ratio was determined against macrophages; more potent; format: functional; how it was run: as §3
# [25] = test system: LoVo; assay: In vitro cytotoxicity against the selected tumor cell line LoVoR arising from human colon adenocarcinoma was determined
# [26] = Potency ratio was determined against 2008 cell line versus FAA (Flavone acetic acid); format: functional; how it was run: as §2
# [27] = Potency ratio was determined against C13 cell line versus FAA (Flavone acetic acid); format: functional; how it was run: as §2
# [28] = Potency ratio was determined against human monocytes versus DMXAA (Dimethylxanthenone-4-acetic acid); more potent; format: functional; how it was run: as §3
Compound,IC50 [1] [µM],IC50 [2] [µM],Potency ratio [3],Potency ratio [4],IC50 [5] [µM],IC50 [6],IC50 [8],Potency ratio [9],IC50 [10] [µM],IC50 [11] [µM],IC50 [12],IC50 [13],Potency ratio [14],Potency ratio [18],IC50 [22],further results
COc1c(-c2ccccc2C)oc2c(CC(=O)O)cccc2c1=O,524,127,0.4,1,248,not detected,not detected,1.1,,,,,,,,Potency ratio [7]: 1.9
CC(C)Oc1c(-c2ccccc2)oc2c(CC(=O)O)cccc2c1=O,,,,,225,,not detected,1.3,815,407,not detected,not detected,0.7,,,Potency ratio [15]: 0.9
COc1ccc(-c2oc3c(CC(=O)O)cccc3c(=O)c2OC)cc1,,181,0.4,0.7,238,,,1.2,601,556,,,0.9,0.7,,IC50 [16]: 625 µM; IC50 [17]: 548 µM; Potency ratio [19]: 0.7; Potency ratio [20]: 1.3
COc1c(-c2cccs2)oc2c(CC(=O)O)cccc2c1=O,,213,,,,not detected,not detected,,,,,not detected,,,not detected,IC50 [21]: not detected; Potency ratio [23]: 0.6
COc1c(-c2ccc(Cl)cc2)oc2c(CC(=O)O)cccc2c1=O,350,105,0.7,1.3,293,not detected,not detected,0.9,,,,,,,not detected,Potency ratio [24]: 2.8
COc1c(-c2ccccc2Cl)oc2c(CC(=O)O)cccc2c1=O,,,,,284,,not detected,1,605,780,not detected,not detected,0.9,0.5,,
COc1c(-c2ccc(C)cc2)oc2c(CC(=O)O)cccc2c1=O,806,,0.3,,164,,not detected,1.7,632,570,not detected,,0.9,,,Potency ratio [15]: 0.7
COc1ccccc1-c1oc2c(CC(=O)O)cccc2c(=O)c1OC,,193,,0.7,,,not detected,,980,,,not detected,0.6,0.5,,IC50 [21]: not detected; IC50 [25]: 794 µM
O=C(O)Cc1cccc2c(=O)cc(-c3ccccc3)oc12 [MITOFLAXONE],233,,,,285,,,1,564,378,not detected,,1,,,IC50 [16]: 421 µM; Potency ratio [26]: 1; Potency ratio [15]: 0.6; Potency ratio [27]: 1
COc1c(-c2cccc(Cl)c2)oc2c(CC(=O)O)cccc2c1=O,,36.8,,,239,,not detected,1.2,534,,,not detected,1,,not detected,Potency ratio [7]: 6.5; Potency ratio [28]: 3.7
COc1c(-c2cccc(C(F)(F)F)c2)oc2c(CC(=O)O)cccc2c1=O,,18.3,,,,not detected,not detected,,,532,,not detected,,,,IC50 [21]: not detected; Potency ratio [28]: 7.3; Potency ratio [15]: 0.7
COc1c(-c2cccc(C)c2)oc2c(CC(=O)O)cccc2c1=O,,113,,1.2,234,,not detected,1.2,697,648,,not detected,0.8,0.6,,Potency ratio [7]: 2.1
COc1c(-c2ccc(F)cc2)oc2c(CC(=O)O)cccc2c1=O,,436,,,,not detected,not detected,,,,,not detected,,,not detected,IC50 [21]: not detected; Potency ratio [23]: 0.3
CCOc1c(-c2ccccc2)oc2c(CC(=O)O)cccc2c1=O,,,,,431,,not detected,0.7,611,,not detected,not detected,0.9,,not detected,
COc1cccc(-c2oc3c(CC(=O)O)cccc3c(=O)c2OC)c1,,,,,182,,not detected,1.6,829,514,not detected,not detected,0.7,0.7,,
COc1c(-c2ccccc2)oc2c(CC(=O)O)cccc2c1=O,757,,0.3,,,,not detected,,719,627,,,0.8,0.6,,
